Test results: ChEMBL document CHEMBL1154573, “New 7,20:14,20-diepoxy ent-kauranoids from Isodon xerophilus” (J Nat Prod, 2000)
Converted amounts (≈) assume the structure as drawn.

How the values were obtained:
Type in all cases: functional, cell-based
[1] = test system: K562; assay: Cytotoxicity against human K562 cells after 48 hrs by MTT assay; conditions: K562, 48 h
In short: (§1)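 MTT reduction assay. Cells in log-phase growth were seeded at 4 × 10⁴ cells/mL and exposed in four replicates to drug at 10⁻⁴–10⁻⁸ mol/L for 48 h at 37 °C in humidified 5% CO₂. MTT (5 mg/mL solution) was then added for a further 4 h. Formazan was dissolved in 10% SDS–5% isobutanol–HCl for 12 h at room temperature. OD was read at 570 and 630 nm, and IC50 was derived. Negative controls were saline or 1% or 0.1% DMSO.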

[2] = test system: MKN-28; assay: Cytotoxicity against human MKN28 cells after 48 hrs by MTT assay; conditions: MKN-28, 48 h; in short: as §1
[3] = Cytotoxicity against human HCT cells after 48 hrs by MTT assay; in short: as §1
[4] = test system: HL-60; assay: Cytotoxicity against human HL60 cells after 48 hrs by MTT assay; conditions: HL-60, 48 h; in short: as §1

| Structure (SMILES) | IC50 [1] [µg/mL] | IC50 [2] [µg/mL] | IC50 [3] [µg/mL] | IC50 [4] [µg/mL] |
| --- | --- | --- | --- | --- |
| O=C1c2c(O)ccc(O)c2C(=O)c2c(NCCNCCO)ccc(NCCNCCO)c21 [MITOXANTRONE] | 0.0334 (≈ 0.0751 µM) | 0.02 (≈ 0.045 µM) | 1.54 (≈ 3.46 µM) | 0.29 (≈ 0.652 µM) |
| C=C1C(=O)[C@@]23[C@@H]4O[C@H]5O[C@@]2(O)[C@@H](O)[C@@H]2C(C)(C)CCC[C@]52[C@@H]3[C@@H](OC(C)=O)C[C@@H]14 [XEROPHILUSIN A] | 2.22 (≈ 5.49 µM) | 0.12 (≈ 0.297 µM) |  | 0.45 (≈ 1.11 µM) |
| C=C1C(=O)[C@@]23[C@@H]4O[C@H]5O[C@@]2(O)[C@@H](O)[C@@H]2C(C)(C)CCC[C@]52[C@@H]3[C@@H](O)C[C@@H]14 [MACROCALIN B] | 8.07 (≈ 22.3 µM) | 1.68 (≈ 4.64 µM) |  | 2.05 (≈ 5.66 µM) |
| C=C1C(=O)[C@@]23[C@@H]4O[C@H]5O[C@@]2(O)[C@@H](O)[C@@H]2C(C)(C)CCC[C@]52[C@@H]3CC[C@@H]14 [XEROPHILUSIN B] | 0.73 (≈ 2.11 µM) | 0.17 (≈ 0.491 µM) |  | 0.29 (≈ 0.837 µM) |
